Measured values taken from ChEMBL document CHEMBL3616442, “Unconventional Knoevenagel-type indoles: Synthesis and cell-based studies for the identification of pro-apoptotic agents” (Eur J Med Chem, 2015).

Assays:
[1] = Growth inhibition of human LOXIMVI cells after 48 hrs by sulforhodamine B assay; type: functional; conditions: LOX IMVI
How it was run: (§1)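 NCI 60-cell-line screen. Compounds tested at five 10-fold dilutions from 10^-4 to 10^-8 M. Cells exposed for the last 48 h of a 72 h incubation, growth estimated by sulforhodamine B protein assay. GI50 is the concentration giving 50% growth inhibition. Values beyond the tested range are expressed as greater or lesser than the extreme concentration.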

[2] = Growth inhibition of human SF295 cells after 48 hrs by sulforhodamine B assay; type: functional; conditions: SF-295, 48 h
NCI-H322M = assay: Growth inhibition of human NCI-H322M cells after 48 hrs by sulforhodamine B assay; type: functional; how it was run: as §1
M14 = assay: Growth inhibition of human M14 cells after 48 hrs by sulforhodamine B assay; type: functional; conditions: M14, 48 h; how it was run: as §1
SR = assay: Growth inhibition of human SR cells after 48 hrs by sulforhodamine B assay; type: functional
OVCAR-3 = assay: Growth inhibition of human OVCAR3 cells after 48 hrs by sulforhodamine B assay; type: functional; conditions: OVCAR-3, 48 h; how it was run: as §1
OVCAR-5 = assay: Growth inhibition of human OVCAR5 cells after 48 hrs by sulforhodamine B assay; type: functional; conditions: OVCAR-5, 48 h
SF-268 = assay: Growth inhibition of human SF268 cells after 48 hrs by sulforhodamine B assay; type: functional; conditions: SF-268, 48 h
U-251 = assay: Growth inhibition of human U251 cells after 48 hrs by sulforhodamine B assay; type: functional; conditions: U-251, 48 h
SK-MEL-5 = assay: Growth inhibition of human SK-MEL-5 cells after 48 hrs by sulforhodamine B assay; type: functional; conditions: SK-MEL-5, 48 h
[3] = Growth inhibition of human BT549 cells after 48 hrs by sulforhodamine B assay; type: functional; conditions: BT-549, 48 h; how it was run: as §1
HCT-116 = assay: Growth inhibition of human HCT116 cells after 48 hrs by sulforhodamine B assay; type: functional; conditions: HCT-116, 48 h; how it was run: as §1
A498 = assay: Growth inhibition of human A498 cells after 48 hrs by sulforhodamine B assay; type: functional; conditions: A498, 48 h; how it was run: as §1
UACC-257 = assay: Growth inhibition of human UACC257 cells after 48 hrs by sulforhodamine B assay; type: functional; conditions: UACC-257, 48 h
SNB-75 = assay: Growth inhibition of human SNB75 cells after 48 hrs by sulforhodamine B assay; type: functional; conditions: SNB-75, 48 h
KM12 = assay: Growth inhibition of human KM12 cells after 48 hrs by sulforhodamine B assay; type: functional; conditions: KM12, 48 h; how it was run: as §1
MDA-MB-468 = assay: Growth inhibition of human MDA-MB-468 cells after 48 hrs by sulforhodamine B assay; type: functional; conditions: MDA-MB-468, 48 h; how it was run: as §1
MT4 = assay: Antiproliferative activity against human MT4 cells after 96 hrs by MTT assay; type: functional, cell-based; conditions: MT4, 96 h
How it was run: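 Exponentially growing MT-4 cells (CD4+ human T-cells carrying integrated HTLV-1 genome), seeded at 1×10^5 cells/mL in RPMI-1640 with 10% FCS and antibiotics. Serial dilutions of compound (DMSO stock 100 mM, diluted in medium), 37 °C, 5% CO₂, 96 h. Viability read by MTT. 50% inhibition versus untreated controls by linear regression. Mean ± SD of three independent determinations.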

[4] = Growth inhibition of human Hs 578T cells after 48 hrs by sulforhodamine B assay; type: functional; how it was run: as §1
[5] = Growth inhibition of human SF539 cells after 48 hrs by sulforhodamine B assay; type: functional; conditions: SF-539, 48 h
K562 = assay: Growth inhibition of human K562 cells after 48 hrs by sulforhodamine B assay; type: functional; conditions: K562, 48 h; how it was run: as §1
SNB-19 = assay: Growth inhibition of human SNB19 cells after 48 hrs by sulforhodamine B assay; type: functional; conditions: SNB-19, 48 h
A549 = assay: Growth inhibition of human A549 cells after 48 hrs by sulforhodamine B assay; type: functional; conditions: A549, 48 h; how it was run: as §1
NCI-H226 = assay: Growth inhibition of human NCI-H226 cells after 48 hrs by sulforhodamine B assay; type: functional; conditions: NCI-H226, 48 h; how it was run: as §1
SK-MEL-28 = assay: Growth inhibition of human SK-MEL-28 cells after 48 hrs by sulforhodamine B assay; type: functional; conditions: SK-MEL-28, 48 h
HOP-62 = assay: Growth inhibition of human HOP62 cells after 48 hrs by sulforhodamine B assay; type: functional; conditions: HOP-62, 48 h; how it was run: as §1
OVCAR-4 = assay: Growth inhibition of human OVCAR4 cells after 48 hrs by sulforhodamine B assay; type: functional; conditions: OVCAR-4, 48 h; how it was run: as §1
[6] = Growth inhibition of human EKVX cells after 48 hrs by sulforhodamine B assay; type: functional; how it was run: as §1
SW-620 = assay: Growth inhibition of human SW620 cells after 48 hrs by sulforhodamine B assay; type: functional; conditions: SW-620, 48 h
[7] = Growth inhibition of human NCI-ADR-RES cells after 48 hrs by sulforhodamine B assay; type: functional; how it was run: as §1
[8] = Growth inhibition of human RXF393 cells after 48 hrs by sulforhodamine B assay; type: functional; conditions: RXF 393, 48 h
OVCAR-8 = assay: Growth inhibition of human OVCAR8 cells after 48 hrs by sulforhodamine B assay; type: functional; conditions: OVCAR-8, 48 h
NCI-H460 = assay: Growth inhibition of human NCI-H460 cells after 48 hrs by sulforhodamine B assay; type: functional; conditions: NCI-H460, 48 h; how it was run: as §1
NCI-H522 = assay: Growth inhibition of human NCI-H522 cells after 48 hrs by sulforhodamine B assay; type: functional; conditions: NCI-H522, 48 h; how it was run: as §1
HCT-15 = assay: Growth inhibition of human HCT15 cells after 48 hrs by sulforhodamine B assay; type: functional; conditions: HCT-15, 48 h; how it was run: as §1
T47D = assay: Growth inhibition of human T47D cells after 48 hrs by sulforhodamine B assay; type: functional
CCRF-CEM = assay: Growth inhibition of human CCRF-CEM cells after 48 hrs by sulforhodamine B assay; type: functional; how it was run: as §1
MDA-MB-435 = assay: Growth inhibition of human MDA-MB-435 cells after 48 hrs by sulforhodamine B assay; type: functional; conditions: MDA-MB-435, 48 h; how it was run: as §1
IGROV-1 = assay: Growth inhibition of human IGROV1 cells after 48 hrs by sulforhodamine B assay; type: functional; conditions: IGROV-1, 48 h; how it was run: as §1
HT-29 = assay: Growth inhibition of human HT-29 cells after 48 hrs by sulforhodamine B assay; type: functional; conditions: HT-29, 48 h; how it was run: as §1
HL-60(TB) = assay: Growth inhibition of human HL-60(TB) cells after 48 hrs by sulforhodamine B assay; type: functional; conditions: HL-60, 48 h
How it was run: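 NCI 60-cell-line screen, HL-60(TB) included. Compound given at five 10-fold dilutions from 10^-4 to 10^-8 M. Cells exposed for the last 48 h of a 72 h incubation. Growth or viability estimated by sulforhodamine B protein assay. GI50 is the concentration giving 50% growth inhibition. Values outside the tested range are reported as greater or less than the highest or lowest concentration.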

786-0 = assay: Growth inhibition of human 786-0 cells after 48 hrs by sulforhodamine B assay; type: functional; conditions: 786-0, 48 h; how it was run: as §1
[9] = Growth inhibition of human HOP92 cells after 48 hrs by sulforhodamine B assay; type: functional; conditions: HOP-92, 48 h; how it was run: as §1

Structure (SMILES): CCOC(=O)C(=Cc1c(-c2ccccc2)[nH]c2ccccc12)C(=O)OCC
- GI50 [1]: 5.6 µM
- GI50 [2]: 7.6 µM
- GI50 (NCI-H322M): 12.7 µM
- GI50 (M14): 4.2 µM
- GI50 (SR): 2.1 µM
- GI50 (OVCAR-3): 4.2 µM
- GI50 (OVCAR-5): 18.5 µM
- GI50 (SF-268): 6.8 µM
- GI50 (U-251): 4.9 µM
- GI50 (SK-MEL-5): 3.8 µM
- GI50 [3]: 5.3 µM
- GI50 (HCT-116): 4.3 µM
- GI50 (A498): 16.9 µM
- GI50 (UACC-257): 7.5 µM
- GI50 (SNB-75): 7 µM
- GI50 (KM12): 3.5 µM
- GI50 (MDA-MB-468): 3.1 µM
- EC50 (MT4): 2.3 µM
- GI50 [4]: 3.8 µM
- GI50 [5]: 14.5 µM
- GI50 (K562): 3.6 µM
- GI50 (SNB-19): 23.9 µM
- GI50 (A549): 6.4 µM
- GI50 (NCI-H226): 11.4 µM
- GI50 (SK-MEL-28): 7.7 µM
- GI50 (HOP-62): 5.5 µM
- GI50 (OVCAR-4): 10.5 µM
- GI50 [6]: 12.4 µM
- GI50 (SW-620): 5.6 µM
- GI50 [7]: 2.9 µM
- GI50 [8]: 3.7 µM
- GI50 (OVCAR-8): 4.1 µM
- GI50 (NCI-H460): 3.8 µM
- GI50 (NCI-H522): 3.4 µM
- GI50 (HCT-15): 4.1 µM
- GI50 (T47D): 2.7 µM
- GI50 (CCRF-CEM): 2.6 µM
- GI50 (MDA-MB-435): 3.4 µM
- GI50 (IGROV-1): 5.7 µM
- GI50 (HT-29): 4.6 µM
- GI50 (HL-60(TB)): 4.4 µM
- GI50 (786-0): 12.9 µM
- GI50 [9]: 8.8 µM

Structure (SMILES): COc1ccc(-c2[nH]c3ccc(OC)cc3c2/C=C(\C#N)S(=O)(=O)c2ccccc2)cc1
- GI50 [1]: 1.2 µM
- GI50 [2]: 0.76 µM
- GI50 (NCI-H322M): 4.3 µM
- GI50 (M14): 0.5 µM
- GI50 (SR): 0.305 µM
- GI50 (OVCAR-3): 0.359 µM
- GI50 (OVCAR-5): 4.6 µM
- GI50 (SF-268): 1.6 µM
- GI50 (U-251): 0.563 µM
- GI50 (SK-MEL-5): 0.319 µM
- GI50 [3]: 4.8 µM
- GI50 (HCT-116): 0.539 µM
- GI50 (UACC-257): 46.1 µM
- GI50 (SNB-75): 0.612 µM
- GI50 (KM12): 0.654 µM
- GI50 (MDA-MB-468): 1.3 µM
- EC50 (MT4): 0.2 µM
- GI50 [4]: 0.538 µM
- GI50 [5]: 0.51 µM
- GI50 (K562): 0.508 µM
- GI50 (SNB-19): 3.2 µM
- GI50 (A549): 2.8 µM
- GI50 (NCI-H226): 3.7 µM
- GI50 (SK-MEL-28): 0.787 µM
- GI50 (HOP-62): 3.1 µM
- GI50 (OVCAR-4): 2.1 µM
- GI50 [6]: 3.3 µM
- GI50 (SW-620): 0.54 µM
- GI50 [7]: 0.494 µM
- GI50 (OVCAR-8): 3.1 µM
- GI50 (NCI-H460): 0.687 µM
- GI50 (NCI-H522): 1.7 µM
- GI50 (HCT-15): 0.632 µM
- GI50 (T47D): 0.905 µM
- GI50 (CCRF-CEM): 1.3 µM
- GI50 (MDA-MB-435): 0.276 µM
- GI50 (IGROV-1): 10.6 µM
- GI50 (HT-29): 0.435 µM
- GI50 (HL-60(TB)): 0.899 µM
- GI50 (786-0): 2.1 µM
- GI50 [9]: 0.698 µM

Structure (SMILES): COc1ccc2[nH]c(-c3ccccc3)c(C=C(C#N)C#N)c2c1
- GI50 [1]: 4.9 µM
- GI50 [2]: 4.2 µM
- GI50 (NCI-H322M): 7.4 µM
- GI50 (M14): 2.3 µM
- GI50 (SR): 0.865 µM
- GI50 (OVCAR-3): 3.1 µM
- GI50 (OVCAR-5): 44.2 µM
- GI50 (SF-268): 8.3 µM
- GI50 (U-251): 3.5 µM
- GI50 (SK-MEL-5): 2.9 µM
- GI50 [3]: 2.2 µM
- GI50 (HCT-116): 4.4 µM
- GI50 (A498): 2 µM
- GI50 (UACC-257): 30 µM
- GI50 (SNB-75): 2.8 µM
- GI50 (KM12): 3.5 µM
- GI50 (MDA-MB-468): 2.1 µM
- EC50 (MT4): 1 µM
- GI50 [4]: 2.4 µM
- GI50 [5]: 2.9 µM
- GI50 (K562): 2.1 µM
- GI50 (SNB-19): 6 µM
- GI50 (A549): 7 µM
- GI50 (NCI-H226): 3.5 µM
- GI50 (SK-MEL-28): 4.4 µM
- GI50 (HOP-62): 5.3 µM
- GI50 (OVCAR-4): 5.4 µM
- GI50 [6]: 4.1 µM
- GI50 (SW-620): 3.6 µM
- GI50 [7]: 2.8 µM
- GI50 [8]: 9.8 µM
- GI50 (OVCAR-8): 7.7 µM
- GI50 (NCI-H460): 3.6 µM
- GI50 (NCI-H522): 4.6 µM
- GI50 (HCT-15): 3.2 µM
- GI50 (T47D): 2.3 µM
- GI50 (CCRF-CEM): 3.4 µM
- GI50 (MDA-MB-435): 0.607 µM
- GI50 (IGROV-1): 8.4 µM
- GI50 (HT-29): 3.1 µM
- GI50 (HL-60(TB)): 2.5 µM
- GI50 (786-0): 6.6 µM
- GI50 [9]: 2.4 µM
